We go through eight compounds from PMC3225805 (Chemistry & biology, 2011).

Holding throughout (type): biochemical
Assay [1] has as its target T1, VLuc (Vibrio fischeri luciferase) (Aliivibrio fischeri, UniProt P19907).
T1 sequence (P19907 1-354): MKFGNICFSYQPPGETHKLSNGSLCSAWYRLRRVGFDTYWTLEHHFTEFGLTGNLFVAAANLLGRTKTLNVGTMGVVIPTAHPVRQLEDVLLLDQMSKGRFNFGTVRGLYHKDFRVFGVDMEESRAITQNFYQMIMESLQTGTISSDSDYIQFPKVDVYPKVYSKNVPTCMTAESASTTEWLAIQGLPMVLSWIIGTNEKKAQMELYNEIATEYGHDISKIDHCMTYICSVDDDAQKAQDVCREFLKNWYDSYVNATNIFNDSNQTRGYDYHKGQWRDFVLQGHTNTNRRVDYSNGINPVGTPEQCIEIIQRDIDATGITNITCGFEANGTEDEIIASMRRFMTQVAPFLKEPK
T1 sequence (P19908 1-326 partner): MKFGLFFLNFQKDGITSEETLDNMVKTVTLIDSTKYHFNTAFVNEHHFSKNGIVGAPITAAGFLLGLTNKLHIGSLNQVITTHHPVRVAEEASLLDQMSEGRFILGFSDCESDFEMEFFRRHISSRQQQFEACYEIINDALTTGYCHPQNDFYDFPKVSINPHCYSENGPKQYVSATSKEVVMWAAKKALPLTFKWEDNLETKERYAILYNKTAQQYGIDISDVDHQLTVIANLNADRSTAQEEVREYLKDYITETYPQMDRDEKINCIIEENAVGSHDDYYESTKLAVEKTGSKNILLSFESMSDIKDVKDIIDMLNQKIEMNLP
Kind of assay: luminescence inhibition, 1536-well CRC, FMN reductase-coupled. The following applies: read-out: VLuc; 0.1 M sodium phosphate pH 7.0, 0.005% decanal, 0.1 mM NADH, 2 μM FMN, 0.1% BSA; partially purified enzyme.

Assay [2] deals with T2, LmLuc (Luciola mingrelica luciferase) (Luciola mingrelica, UniProt Q26304).
T2 sequence (Q26304 1-548): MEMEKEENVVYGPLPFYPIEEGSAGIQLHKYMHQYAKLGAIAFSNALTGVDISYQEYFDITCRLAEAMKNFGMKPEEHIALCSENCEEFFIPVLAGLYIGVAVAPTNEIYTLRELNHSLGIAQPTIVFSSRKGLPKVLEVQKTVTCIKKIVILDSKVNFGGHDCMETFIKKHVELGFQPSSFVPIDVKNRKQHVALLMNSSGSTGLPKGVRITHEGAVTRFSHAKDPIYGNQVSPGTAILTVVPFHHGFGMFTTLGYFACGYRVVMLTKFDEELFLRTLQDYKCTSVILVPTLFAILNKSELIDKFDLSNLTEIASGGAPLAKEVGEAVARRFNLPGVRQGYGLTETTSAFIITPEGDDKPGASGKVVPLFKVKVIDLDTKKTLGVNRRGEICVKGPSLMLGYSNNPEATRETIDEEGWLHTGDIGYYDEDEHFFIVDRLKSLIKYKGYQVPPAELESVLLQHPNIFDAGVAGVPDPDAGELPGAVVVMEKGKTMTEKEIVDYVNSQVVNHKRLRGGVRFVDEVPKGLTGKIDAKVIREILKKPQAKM
The experiment in a line: luminescence inhibition, 1536-well CRC. In outline:
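Luciola mingrelica luciferase at 5 nM final in 1536-well format, run by the same protocol as the Photinus enzyme with 10 μM D-luciferin and 10 μM ATP. Luminescence is read over a test-compound titration. IC50 comes from curve fitting and is given as mean ±SD of at least 4 determinations.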

Assay [3] has as its target T3, RLuc (Renilla reniformis luciferase) (Renilla reniformis, UniProt P27652).
T3 sequence (P27652 1-311): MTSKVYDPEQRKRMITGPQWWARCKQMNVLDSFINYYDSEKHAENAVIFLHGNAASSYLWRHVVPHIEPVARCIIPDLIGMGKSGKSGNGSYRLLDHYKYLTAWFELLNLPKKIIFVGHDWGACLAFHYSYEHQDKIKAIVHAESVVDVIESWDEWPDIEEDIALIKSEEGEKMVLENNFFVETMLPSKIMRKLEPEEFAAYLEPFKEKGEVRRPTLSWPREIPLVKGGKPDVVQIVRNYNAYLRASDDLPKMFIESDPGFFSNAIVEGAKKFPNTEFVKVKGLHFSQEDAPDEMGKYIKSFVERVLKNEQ
Kind of assay: luminescence inhibition, 1536-well CRC. The following applies: read-out: % inhibition at 57 μM (inactive).

Assay [4] has as its target T4, FLuc (Photinus pyralis luciferase) (Photinus pyralis, UniProt P08659). The experiment in a line: luminescence inhibition, 1536-well CRC. An outline of the steps:
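Purified wild-type Photinus pyralis luciferase in 1536-well format, with 10 μM D-luciferin and 10 μM ATP as substrates. Luminescence is read across a concentration titration of test compound. IC50 comes from the fitted concentration-response curve and is given as mean ±SD of at least 4 determinations.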

In assay [5] the target is T3, RLuc (Renilla reniformis luciferase). Kind of assay: luminescence inhibition, 1536-well CRC. An outline of the steps: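 Renilla reniformis luciferase in 1536-well format with 5 μM coelenterazine as substrate. Luminescence is measured over a test-compound concentration series. IC50 is taken from the fitted concentration-response curve and given as mean ±SD of at least 4 determinations.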

Assay [6] has as its target T2, LmLuc (Luciola mingrelica luciferase). Kind of assay: luminescence inhibition, 1536-well CRC. The note with it: read-out: % inhibition at 57 μM (inactive).
Assay [7] addresses T4, FLuc (Photinus pyralis luciferase). The experiment in a line: luminescence inhibition, 1536-well CRC. The following applies: read-out: % inhibition at 57 μM (inactive).
Where [8] appears, read: read-out: LmLuc, 10 μM D-luciferin and ATP, 5 nM enzyme.
Setting [9] is: read-out: FLuc, 10 μM D-luciferin and ATP.

Read-outs that look alike come from different tables or passages of the source. A value given as a limit tells only on which side of the number the result lay.

A word on the inhibition: it is the percentage by which the read-out fell short of the control.

T4 sequence (P08659 whole entry): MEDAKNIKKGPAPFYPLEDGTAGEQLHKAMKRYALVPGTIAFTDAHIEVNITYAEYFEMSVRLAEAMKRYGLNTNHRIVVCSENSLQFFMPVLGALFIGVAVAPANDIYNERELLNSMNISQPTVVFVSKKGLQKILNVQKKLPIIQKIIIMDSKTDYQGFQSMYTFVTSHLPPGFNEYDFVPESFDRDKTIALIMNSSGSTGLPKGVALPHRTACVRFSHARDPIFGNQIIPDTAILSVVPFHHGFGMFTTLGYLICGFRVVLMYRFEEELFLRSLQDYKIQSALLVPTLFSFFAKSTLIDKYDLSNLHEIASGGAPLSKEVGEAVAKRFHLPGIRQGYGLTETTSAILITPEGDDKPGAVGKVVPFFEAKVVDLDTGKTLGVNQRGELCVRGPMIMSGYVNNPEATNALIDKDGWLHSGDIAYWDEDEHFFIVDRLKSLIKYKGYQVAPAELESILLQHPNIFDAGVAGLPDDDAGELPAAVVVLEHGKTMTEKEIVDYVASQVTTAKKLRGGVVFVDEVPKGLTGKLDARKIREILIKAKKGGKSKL

Turning to `O=C1O/C(=C\c2ccc(O)cc2)C(O)=C1c1ccc(O)cc1` [compound 1, aspulvinone E], the IC50 in assay [1] is greater than 57 µM; in assay [2] it was 3.6 ± 1.1 µM; in assay [4] it was 1.4 ± 1.6 µM. The inhibition at 57 µM in assay [3] was less than 20%.

With `CC(C)(O)[C@H]1Cc2cc(/C=C3\OC(=O)C(c4ccc5c(c4)C[C@H](C(C)(C)O)O5)=C3O)ccc2O1` [compound 5, aspulvinone J-CR], the IC50 was 6.5 ± 3.3 µM in assay [1]; greater than 57 µM in assay [5] (read-out: RLuc, 5 μM coelenterazine); 0.1 ± 0.03 µM in assay [2] (setting [8]).

For the compound `COC(=O)[C@@]1(Cc2ccc(O)c(CC=C(C)C)c2)OC(=O)C(O)=C1c1ccc(O)cc1` [compound 10, butyrolactone I], the inhibition at 57 µM in assay [6] and in assay [7] was less than 20% throughout. In addition, the IC50 in assay [5] is greater than 57 µM.

For `COC(=O)[C@]1(Cc2ccc(O)c(CC3OC3(C)C)c2)OC(=O)C(O)=C1c1ccc(O)cc1` (stereo partly drawn) [compound 11, butyrolactone III], the inhibition at 57 µM in assay [6], in assay [3] and in assay [7] was less than 20% in each case.

Take aspulvinone F [compound 2]: the IC50 was greater than 57 µM in assay [5] (read-out: Ultra, 5 μM coelenterazine); 2.5 ± 0.5 µM in assay [2] (setting [8]); 3.6 ± 1.5 µM in assay [4] (setting [9]).

For aspulvinone I-CR [compound 4], the IC50 was found to be 12 ± 2.3 µM in assay [1], 0.5 ± 0.2 µM in assay [2] (setting [8]) and 0.72 ± 0.4 µM in assay [4] (setting [9]).

Turning to aspulvinone M-CR [compound 8], the figures for the IC50 in assay [1], in assay [2] (setting [8]) and in assay [4] (setting [9]) were 18 ± 8 µM, 5.3 ± 5.9 µM and 1.7 ± 1.6 µM, respectively.

For the compound benzofuran [compound 12], the figures for the IC50 in assay [2] (setting [8]) and in assay [4] (setting [9]) were 14.8 ± 2.8 µM and 18.6 ± 8.8 µM, respectively.
